Measurements gathered from unrelated publications.
Compare with care: the assays were run in different laboratories.
Target: Serine/threonine-protein kinase PAK 1 (PAK1, Homo sapiens, UniProt Q13153)

SMILES	observed	action	method	concentration	quantity	value
O=c1[nH]c2ccccc2n1C1CCN(Cc2ccc(-c3[nH]c4cc5ncnc5cc4nc3-c3ccccc3)cc2)CC1	cell-free assay	–	–	0.5 µM	remaining signal	90.6%
C#Cc1n[nH]c2c(-c3cn(C(C)c4ccccn4)c(=O)[nH]c3=O)cc(F)cc12 (centres unmarked)	enzyme activity	inhibitor	–	1 µM	inhibition	3.4%
COc1ncccc1-c1cnn2ccc(N3CCN(C(=O)OC(C)C)CC3)nc12	binding	–	competition with immobilised ligand	1 µM	remaining binding	100%
COc1cc(Nc2ncc(F)c(Nc3ccc4c(n3)NC(=O)C(C)(C)O4)n2)cc(OC)c1OC	binding	–	competition with immobilised ligand	10 µM	inhibition	91%
Nc1ncc(-c2nc(N3CCOCC3)nc(N3CCOCC3)n2)c(C(F)F)n1	binding	–	competition with immobilised ligand	10 µM	remaining binding	63%
Cc1nn(C)cc1-c1nc2c(N3CCN(Cc4ccc(Cl)cc4)CC3)c(Cl)cnc2[nH]1	binding	–	competition with immobilised ligand	1 µM	remaining binding	100%
C#Cc1n[nH]c2c(-c3cn([C@@H](C)c4ccccc4)c(=O)[nH]c3=O)cc(F)cc12	enzyme activity	inhibitor	–	0.1 µM	inhibition	5.7%
Cn1cc(-c2cc(F)cc(N3CCn4c(cc5c4CCCC5)C3=O)c2CO)cc(Nc2ccc(N3CCN(C4COC4)CC3)cn2)c1=O	enzyme activity	inhibitor	–	0.1 µM	inhibition	5%
N#CC1(c2ccccn2)CCN(Cc2cc(C(=O)O)c(=O)n3ccccc23)CC1	cell-free assay	–	competition with immobilised ligand	1 µM	remaining binding	86%
Cn1cc(-c2cccc(N3CCc4c(sc5c4CC(C)(C)C5)C3=O)c2CO)cc(Nc2ccncn2)c1=O	enzyme activity	inhibitor	–	1 µM	inhibition	9%
Cn1cncc1[C@@](O)(COc1ccc(C#N)cc1-c1ccc(OC(F)(F)F)cc1)c1ccc(C#N)cc1	cell-free assay	–	competition with immobilised ligand	1 µM	remaining binding	100%
